# According to article PMC7986169 (Clinical Pharmacology in Drug Development, 2021):
# Where “and” joins values, the source holds several entries; their conditions need not be identical. Equal values may be shown once. Read-outs that look alike come from different tables or passages of the source.
# Columns and labels:
# [1] = Population pharmacokinetic analysis; format: in vivo, human
# Summary of the method: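 Oral dosing at 0.5–15 mg twice daily in UC patients, excluding creatinine clearance <40 mL/min. Predose and postdose plasma samples were stored at about –20°C and assayed by a validated method (LOQ 0.100 ng/mL). One-compartment model with first-order absorption, with or without lag. Exponential IIV on CL/F and V/F; IOV on Ka. Separate proportional residual errors for >8 h and ≤8 h postdose. FOCE with interaction; nonparametric bootstrap, 1000 runs.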
# [2] = cited from earlier work
# [3] = system: JAK1; settings: in vitro assays; cited from earlier work
# [4] = cited from earlier work; remark: listed apart in the source
# [5] = final model, table: estimate (RSE%), text: estimate (95%CI bootstrap)
# [6] = fraction of the reference category (male)
structure (smiles),measurement,setting,value
C[C@@H]1CCN(C(=O)CC#N)C[C@@H]1N(C)c1ncnc2[nH]ccc12 [tofacitinib],"CL/F, typical estimate",[1]; base model,25.0 L/h
same,IIV (%CV) for CL/F,[1]; base model,25.2%
same,IOV (%CV) for Ka,[1]; base model,192.4%
same,Ka,[1]; base model,9.9 h⁻¹
same,"V/F, typical estimate",[1]; base model,111 L
same,"CL/F, bootstrap median",[1]; bootstrap of final model,26.3 L/h
same,"IIV for CL/F, bootstrap",[1]; bootstrap of final model,22.2%
same,"Ka, bootstrap median",[1]; bootstrap of final model,9.86 h⁻¹
same,"Lag time, bootstrap median",[1]; bootstrap of final model,0.236 (NA) h
same,"V/F, bootstrap median",[1]; bootstrap of final model,115.5 (NA) L
same,"IOV for Ka, bootstrap","[1]; bootstrap of final model, IOV instead of IIV (footnote b)",191.9%
same,Dose proportionality of exposure,[1]; dose range 0.5-15 mg twice daily,dose‐proportional increase
same,"Lower CL/F, Asian compared with non-Asian patients",[1]; final model prediction,6.8%
same,"Lower CL/F, baseline creatinine clearance 60 mL/min compared to 108.7 mL/min",[1]; final model prediction,19%
same,"Lower CL/F, females compared with males",[1]; final model prediction,13.2%
same,"Lower V/F, female compared with male patients",[1]; final model prediction,15.5%
same,"Lower V/F, patient aged 80 years compared with 40 years",[1]; final model prediction,7.7%
same,"Lower V/F, patient weighing 53 kg relative to 72.0 kg","[1]; final model prediction, 10th percentile of weight",approximately 16.4%
same,"Higher V/F, patient weighing 95 kg relative to 72.0 kg","[1]; final model prediction, 90th percentile of weight",~17.6%
same,"CL/F (apparent oral clearance), typical estimate","[1]; final model, reference individual: non-Asian male, 72.0 kg, 40.0 years, baseline creatinine clearance 108.7 mL/min, table: estimate (RSE%), text: estimate (95%CI bootstrap)",26.3 L/h and 26.3 (25.5–27.2) L/h and 26.3 (1.2) L/h
same,IIV (%CV) for CL/F,"[1]; final model, table: IIV (RSE%)",22% and 22.2% and 22.2 (7.7) %
same,IOV (%CV) for Ka,"[1]; final model, table: IOV (RSE%)",191.8% and 191.8 (7.0) %
same,"Ka (first-order absorption rate constant), typical estimate",[1]; [5],9.9 (7.1) h^−1
same,Lag time,[1]; [5],0.236 (0.52) h
same,Covariate parameter estimate: Female on CL/F,[1]; [6],0.868
same,Covariate parameter estimate: Female on V/F,[1]; [6],0.845
same,Covariate parameter estimate: Asian on CL/F,[1]; fraction of the reference category (non-Asian),0.932
same,Vd/F,"[1]; human, plasma, oral",116 L
same,half-life,"[1]; human, plasma, oral, Derived elimination half-life (t½), final model, patients with UC",3.05 h
same,half-life,"[1]; human, plasma, oral, Derived elimination t½, base model",~3.05 h
same,Covariate parameter estimate: Age on V/F,"[1]; power function exponent, normalized to 40.0 years",–0.116
same,Covariate parameter estimate: Body weight on V/F,"[1]; power function exponent, normalized to 72.0 kg",0.585
same,Covariate parameter estimate: BCCL on CL/F,"[1]; power function exponent, normalized to 108.7 mL/min",0.354
same,Share of clearance due to renal elimination,[2],30%
same,Mean terminal-phase half-life (t½),[2]; healthy volunteers,approximately 3.2 h
same,Time of peak plasma concentration after oral administration,[2]; healthy volunteers,approximately 1 hour (h)
same,Share of clearance via hepatic metabolism,[2]; primarily via cytochrome P450 3A4,70%
same,Inhibitory potency for JAK1,[3],potent inhibitor
same,AUC higher than in healthy individuals,[4]; mild renal impairment,37%
same,AUC higher than in healthy individuals,[4]; moderate renal impairment,43%
same,AUC higher than in healthy individuals,[4]; severe renal impairment,123%
